Compound activity deposited in PubChem by several laboratories.
KLF5 inhibitor: kruppel-like factor 5 inhibition; 290,000 tested, 0.23% active; AID 1700; inhibition, % at 5 µM; DLD-1 KLF5 promoter-luciferase reporter, luminescence;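 active = inhibition above a per-plate limit of that plate's mean compound inhibition plus 3 SD, cut at about 60% in these data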;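 also: 0% = DMSO wells and 100% = LY294002 at 200 µM; higher means less KLF5 promoter-driven luciferase light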
BaF3 tox: counter-screen for JAK2V617F inhibitors: parental Ba/F3 viability inhibitors | AID 1486 | CellTiter-Glo ATP luminescence | inhibition, % at 5.6 µM | 220,000 tested, 1.1% active;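 active = inhibition above a per-campaign cutoff, the mean inhibition of all tested compounds plus 3 SD, cut at about 27% in these data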;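 also: 0% = DMSO wells and 100% = JAK Inhibitor I control wells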
IEC-6 tox-1: IEC-6 cytotoxicity, counter-screen for KLF5 inhibitors. luminescence viability. 290,000 tested, 0.78% active. inhibition, % at 5 µM. AID 1825;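 also: 0% = plate median of test compound wells and 100% = cytotoxic reference compound wells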
Ba/F3 V617F tox: loss of viability in JAK2V617F-driven Ba/F3 cells. Ba/F3 EpoR-JAK2V617F viability, ATP luminescence. AID 1446. 220,000 tested, 1.1% active. inhibition, % at 5.6 µM;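 active = inhibition above the campaign mean plus 3 SD over all tested compounds, cut at about 24% in these data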;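 also: cytokine-independent growth of Ba/F3 cells driven by EpoR plus mutant JAK2; 0% = DMSO-treated cells and 100% = JAK inhibitor I control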
MT stabilizer: microtubule stabilization, imaging screen | HeLa tubulin immunostaining HCS, 24 h; share of cells brighter than vehicle mean+2SD | % tubulin-high responders, % at 10 µM | 200,000 tested, 0.83% active;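 active = plate Z-score above 3 for both tubulin-high and condensed-nucleus cell shares, with cell loss under 80%, at 10 µM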;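 also: anti alpha tubulin signal scored within the nucleus-defined area of each cell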
bCat nuc transl: modulators of beta-catenin nuclear translocation | HeLa beta-catenin nuclear translocation, immunofluorescence imaging | 190,000 tested, 0.3% active | nuclear translocation activity, % at 5 µM;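 active = nuclear translocation activity above 50% at 5 µM, with a well cell count of 50 or more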;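 also: per-cell ratio of nuclear to cytoplasmic median beta-catenin stain intensity; plate controls were DMSO negative control for no effect and GSK-3 inhibitor IX positive control for full effect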
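Test system: HeLa cells, endogenous beta-catenin; Compound: single 5 µM dose plus 0.02–20 µM confirmation series; Times: compound exposure 24 h at 37°C; Signal: fluorescence imaging of beta-catenin antibody stain plus DAPI; Read-out: % activation, nuclear-to-cytoplasmic median beta-catenin signal ratio per cell.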
BaF3 tox 2: parental Ba/F3 viability inhibition for JAK2V617F counter-screen; shares compounds with Ba/F3 V617F tox; AID 1520; 580 tested, 31% active; CellTiter-Glo luminescence; cells kept alive by added IL-3; inhibition, % at 5.6 µM;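 active = cell growth inhibition above the hit limit set in the earlier mutant JAK2 cell screen, cut at about 27% in these data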;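 also: plate controls were DMSO-treated cells for no effect and JAK Inhibitor I control wells for full effect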
JAK2V617F confrm: confirmation: loss of viability in JAK2V617F-dependent Ba/F3 cells | inhibition, % at 5.6 µM | Ba/F3 EpoR-JAK2V617F viability, CellTiter-Glo luminescence | shares compounds with Ba/F3 V617F tox | 580 tested, 66% active;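 active = mean inhibition above the hit cutoff derived in the earlier primary screen, cut at about 25% in these data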;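 also: 0% = DMSO-treated cells and 100% = JAK inhibitor I control wells; higher means lower luminescence from reduced cell ATP and viability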
KLF5 confirm: KLF5 inhibition, confirmation assay; shares compounds with KLF5 inhibitor; DLD-1 KLF5 promoter firefly luciferase reporter, luminescence; inhibition, % at 4 µM; 610 tested, 79% active;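 active = inhibition above a set limit taken from the earlier primary screen, cut at about 63% in these data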;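 also: 0% = DMSO wells and 100% = LY294002 at 200 µM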
IEC-6 tox-2: rat IEC-6 cytotoxicity, KLF5 inhibitor counter-screen; 610 tested, 56% active; IEC-6 rat intestinal cells, viability luminescence; inhibition, % at 4 µM; shares compounds with KLF5 inhibitor; in the data active = inhibition above about 23%;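 also: cells exposed to compounds for 48 hours before viability read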
IEC-6 tox confirm: confirmation of cytotoxic compounds in rat IEC-6 intestinal epithelial cells; IEC-6 rat intestinal epithelial viability, luminescence; inhibition, % at 5 µM; shares compounds with IEC-6 tox-1; 1,900 tested, 63% active;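 also: 0% = vehicle and 100% = reference cytotoxic drug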
* hit, by the source's call; . = not tested or not shown. Sampled rows, rich in hits. Any-hit rate of the full collection: about 2.1%. Rule as the data show it, unless noted: active = inhibition above about 22%; inactive = the rest.

SMILES	KLF5 inhibitor	BaF3 tox	IEC-6 tox-1	Ba/F3 V617F tox	MT stabilizer	bCat nuc transl	BaF3 tox 2	JAK2V617F confrm	IEC-6 tox confirm	others
Cc1ccc(OCCN2C(=O)C(=O)c3cc(C)ccc32)cc1	-32	7	91*	25*	1	0	57*	99*	46*
O=[N+]([O-])c1cc([N+](=O)[O-])c2cc3ccccc3nc2c1	3	.	46*	.	.	.	.	.	12
O=C(CN1CCN(c2ccccc2)CC1)Nc1ccc(OCc2ccccc2)cc1	-53	2	0	-5	2	-3	.	.	.
O=C1C=C(Nc2ccc(O)cc2)C(=O)c2ccccc21	-128	3	25*	49*	.	21	23	76*	7
O=S(=O)(c1ccccc1)n1ccc2cccnc21	-5	1	2	-2	2	-3	.	.	.
CCCCCN1C=CC(=C2C(=O)c3ccccc3C2=O)C=C1	95*	24	19	24*	3	-1	34*	45*	.	KLF5 confirm=97*;IEC-6 tox-2=12
C/C(=N\NC(=O)c1nnn(-c2nonc2N)c1-c1ccccc1)c1ccccc1O	62*	.	96*	.	.	.	.	.	75*	KLF5 confirm=85*;IEC-6 tox-2=63*
CCOC(=O)C1CCN(CCC(=O)Nc2ccccc2)CC1	-16	5	0	0	4	6	.	.	.
C=CCn1c(SCC(=O)Nc2cc(NC(C)=O)ccc2OC)nnc1-c1ccccn1	-14	6	-4	-1	6	-2	.	.	.
Nc1nnnn1/N=C/C(Br)=C/c1ccccc1	10	-2	101*	74*	32	1	105*	100*	54*
CCOCCCNC(=O)/C(C#N)=C/c1cc(Br)c(O)c(Br)c1	39	10	24*	64*	.	50*	14	55*	10
O=C(Nc1ccccc1)C1=C(c2ccccc2)S(=O)(=O)CCS1(=O)=O	24	1	28*	85*	2	3	66*	100*	24*
COC(=O)c1ccc(Oc2cc(C)nc(-n3nc(C)cc3C)n2)cc1	82*	66*	23*	74*	20*	.	.	.	45*	KLF5 confirm=81*;IEC-6 tox-2=20
Cc1nc2ccc(NC(=O)c3ccccc3)cc2s1	-94	2	-1	-1	3	-1	.	.	.
Nc1ccccc1NC1=CC(=O)CC(c2ccccc2)C1 (centres undefined)	14	22	31*	23*	1	.	-2	-4	2
CCOc1ccc(-c2nnc(NC(=O)Cc3cc(OC)c(OC)c(OC)c3)o2)cc1	-15	.	5	.	.	.	.	.	.
COc1ccc(CS(=O)(=O)/C(Cl)=C(/Cl)C(=O)Nc2ccc(OC)nc2)cc1	45	5	88*	32*	1	.	99*	99*	29*
COC(=O)c1nn(-c2ccc3c(c2)OCO3)cc1O	-58	0	5	1	2	-1	.	.	.
CCCNC(=O)c1nnsc1S(=O)(=O)c1ccc(Cl)cc1	-6	23	26*	94*	4	-2	96*	98*	22*
CN(C)S(=O)(=O)c1cccc(NC(=S)N/N=C/c2cc(Br)ccc2O)c1	64*	26	-2	59*	.	-2	95*	84*	.	KLF5 confirm=77*;IEC-6 tox-2=23*
N=c1c2c(-c3ccccc3)c(-c3ccccc3)n(Cc3ccccc3)c2ncn1CCO	76*	4	2	27*	3	-1	1	23	.	KLF5 confirm=57;IEC-6 tox-2=22*
COc1ccccc1NC(=O)Cc1nnc(SCC(=O)NC2CCCC2)n1C	-15	.	-8	.	.	.	.	.	.
CCCS(=O)(=O)c1nnnn1-c1cccc(OC)c1	5	5	33*	39*	2	9	76*	99*	48*
Cc1ccc(NC(=O)COC(=O)CCNS(=O)(=O)c2ccc(C)c(C)c2)cc1	1	4	1	-1	1	1	.	.	.
O=C(N/N=C\c1c(O)ccc2ccccc12)c1cncc(Br)c1	70*	.	95*	.	.	.	.	.	65*	KLF5 confirm=86*;IEC-6 tox-2=56*
SMILES	KLF5 inhibitor	BaF3 tox	IEC-6 tox-1	Ba/F3 V617F tox	MT stabilizer	bCat nuc transl	BaF3 tox 2	JAK2V617F confrm	IEC-6 tox confirm	others
COc1cc(OC)cc(C(=O)NCC(=O)Nc2ccc(C)c(Cl)c2)c1	-39	.	0	.	.	.	.	.	.
COc1ccc(-n2c(SCCNCCO)nc3sc4c(c3c2=O)CCCC4)cc1	-8	.	2	.	.	.	.	.	.
O=C(CS(=O)(=O)c1ccc(Cl)cc1)Nc1nnc(-c2cccs2)o1	-27	.	3	.	.	.	.	.	.
COc1ccc2cc(C(=O)C3CCCN(C(=O)c4cc5nc(C)cc(C)n5n4)C3)ccc2c1 (centres undefined)	-24	6	-2	3	4	-1	.	.	.
Cc1ccc(C)c(NS(=O)(=O)c2ccc(OCC(=O)NCc3ccccn3)cc2)c1	-14	2	1	-1	2	0	.	.	.
Cc1cc(=O)oc2cc(OCC(=O)N3CC(C)OC(C)C3)ccc12 (centres undefined)	-21	2	0	-2	2	-5	.	.	.
COc1ccc(-c2cnc3c(c2)CCC3(C#N)C#N)cc1	19	9	70*	38*	2	1	1	78*	6
Cc1ccc(CNC(=O)Cc2ccc(-c3ccccc3)cc2)cc1	-15	1	8	-5	16	.	.	.	.
COC(=O)C1CC23C=CCN4CCC5(c6ccccc6NC15C2C)C43 (centres undefined)	62*	.	88*	.	.	.	.	.	59*	KLF5 confirm=79*;IEC-6 tox-2=59*
CCN1CCc2c(sc(NC(=O)c3ccc(S(=O)(=O)N4CCCCCC4)cc3)c2C(=O)NC)C1	-38	.	4	.	.	.	.	.	.
CC1=CC(C)(C)N(C(=O)CCl)c2cc(C)ccc21	2	9	-3	3	3	1	.	.	.
CCOC(=O)N1CCN(c2c(F)cc3[nH]c(=S)[nH]c3c2Br)CC1	-27	12	6	28*	47*	-1	7	25*	.
CC(=NC1CC1)c1c(-c2ccccc2)[nH]n(-c2nc3ccccc3s2)c1=O	-47	5	-2	0	3	.	.	.	.
C(=N\Nc1nc2ccccc2[nH]1)/c1ccccn1	86*	26	9	31*	3	.	24	36*	.	KLF5 confirm=70*;IEC-6 tox-2=46*
Cc1cc(OCCSc2nnc(-c3cccs3)n2C)ccc1Cl	-27	8	-4	0	2	-4	.	.	.
